What all share (design): scale not given: the % may be the effect or the level left
The species named for assay [1] is Rattus norvegicus. Kind of assay: Reduction in sterol level in CFE rat […] in serum at 0.1% of diet treated through diet for 6 days relative to control. Type of assay: functional. The procedure, abridged:
(§1)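 Compound dissolved in methanol-chloroform (1:3 v/v), mixed into ground rat chow at 0.1, 0.05 or 0.025% (w/w), and solvent evaporated; controls received solvent-treated chow. Rats fed ad libitum with water for 6 days, then killed fed and bled. Serum sterols and triglycerides measured by autoanalyzer. Values given as percent of control, mean ± SE; significance by Student's t test.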

The species entered for assay [2] is Rattus norvegicus. Kind of assay: Reduction in triglyceride level in CFE rat […] in serum at 0.05% of diet treated through diet for 6 days relative to control. Type of assay: functional. The procedure, abridged: as §1
The species named for assay [3] is Rattus norvegicus. Put plainly: Reduction in triglyceride level in CFE rat […] at 0.025% of diet treated through diet for 6 days relative to control. The assay is classed as functional, Serum. In a few lines:
as §1

The species named for assay [4] is Rattus norvegicus. Kind of assay: Reduction in sterol level in CFE rat […] at 0.025% of diet treated through diet for 6 days relative to control. The assay is classed as functional, Serum. The procedure, abridged: as §1
The species named for assay [5] is Rattus norvegicus. Put plainly: Reduction in triglyceride level in CFE rat […] in serum at 0.1% of diet treated through diet for 6 days relative to control. The assay is classed as functional. The procedure, abridged: as §1
Assay [6] is filed under the species Rattus norvegicus. Kind of assay: Reduction in sterol level in CFE rat […] in serum at 0.05% of diet treated through diet for 6 days relative to control. The assay is classed as functional. In a few lines: as §1

Regarding `CCCCCCCCCCCCCCCCOc1ccc(C(=O)O)cc1Cl`, the Activity in the assay filed under Rattus norvegicus [1] amounted to 103%; in the assay listed under Rattus norvegicus [2] it was 87%; in the assay listed under Rattus norvegicus [3] it was 69%; in the assay filed under Rattus norvegicus [4], 108%; in the assay filed under Rattus norvegicus [5] it was 75%; in the assay filed under Rattus norvegicus [6], 97%.

As to `O=C(O)c1ccc(OCCCCCCCCCCCS)cc1`, the Activity came to 80% in the assay listed under Rattus norvegicus [1]; 47% in the assay filed under Rattus norvegicus [2]; 61% in the assay filed under Rattus norvegicus [3]; 44% in the assay listed under Rattus norvegicus [4]; 44% in the assay filed under Rattus norvegicus [5]; 74% in the assay listed under Rattus norvegicus [6].

In the case of `O=C(O)c1ccc(OCCCCCCCCCCCCCCCSCc2ccccc2)cc1`, the Activity is recorded as 82% in the assay filed under Rattus norvegicus [1]; 50% in the assay listed under Rattus norvegicus [2]; 70% in the assay listed under Rattus norvegicus [3]; 109% in the assay listed under Rattus norvegicus [4]; 37% in the assay filed under Rattus norvegicus [5]; 101% in the assay listed under Rattus norvegicus [6].

Take `CCCCCCCCC/C=C/CCCOc1ccc(C(=O)O)cc1`: the Activity in the assay listed under Rattus norvegicus [1] was 77%; in the assay filed under Rattus norvegicus [2], 89%; in the assay listed under Rattus norvegicus [3], 89%; in the assay listed under Rattus norvegicus [4], 87%; in the assay filed under Rattus norvegicus [5] it was 87%; in the assay filed under Rattus norvegicus [6], 73%.

On to `CCCCS(=O)(=O)CCCCCCCCCCCOc1ccc(C(=O)O)cc1`, for which the Activity in the assay filed under Rattus norvegicus [1] was 94%; in the assay filed under Rattus norvegicus [2], 69%; in the assay listed under Rattus norvegicus [3], 81%; in the assay filed under Rattus norvegicus [4] it was 91%; in the assay listed under Rattus norvegicus [5], 57%; in the assay filed under Rattus norvegicus [6] it was 95%.

With `O=C(O)c1ccc(OC2CCCCCCCCCCC2)cc1`, the Activity is reported as 86% in the assay filed under Rattus norvegicus [1]; 81% in the assay filed under Rattus norvegicus [2]; 97% in the assay listed under Rattus norvegicus [3]; 87% in the assay filed under Rattus norvegicus [4]; 87% in the assay listed under Rattus norvegicus [5]; 94% in the assay listed under Rattus norvegicus [6].

`CCCCCCCCCCCCCCC(C)Oc1ccc(C(=O)O)cc1` (stereo not drawn): the Activity in the assay listed under Rattus norvegicus [1] is recorded as 84%; in the assay filed under Rattus norvegicus [2] it was 72%; in the assay listed under Rattus norvegicus [3], 92%; in the assay listed under Rattus norvegicus [4] it was 90%; in the assay listed under Rattus norvegicus [5], 70%; in the assay filed under Rattus norvegicus [6], 85%.

`CCCCCCCCCCCCCC(CC)Oc1ccc(C(=O)O)cc1` (stereo not drawn): the Activity is on record as 85% in the assay listed under Rattus norvegicus [1]; 78% in the assay filed under Rattus norvegicus [2]; 83% in the assay filed under Rattus norvegicus [3]; 82% in the assay filed under Rattus norvegicus [4]; 75% in the assay listed under Rattus norvegicus [5]; 86% in the assay listed under Rattus norvegicus [6].

Turning to `C=CCCCCCCCCCOc1ccc(C(=O)O)cc1`, the Activity in the assay listed under Rattus norvegicus [1] worked out at 86%; in the assay listed under Rattus norvegicus [2], 81%; in the assay filed under Rattus norvegicus [3], 82%; in the assay listed under Rattus norvegicus [4], 100%; in the assay filed under Rattus norvegicus [5], 60%; in the assay filed under Rattus norvegicus [6], 99%.

In the case of `CC(C)CCCC(C)CCCC(C)CCOc1ccc(C(=O)O)cc1` (stereo not drawn), the Activity is given as 87% in the assay filed under Rattus norvegicus [1]; 72% in the assay filed under Rattus norvegicus [2]; 72% in the assay listed under Rattus norvegicus [3]; 81% in the assay filed under Rattus norvegicus [4]; 26% in the assay filed under Rattus norvegicus [5]; 73% in the assay listed under Rattus norvegicus [6].

Take `CCCCCCCCCCCCC(C)(C)Oc1ccc(C(=O)O)cc1`: the Activity in the assay filed under Rattus norvegicus [1] was 97%; in the assay listed under Rattus norvegicus [2], 79%; in the assay filed under Rattus norvegicus [3], 77%; in the assay listed under Rattus norvegicus [4], 100%; in the assay filed under Rattus norvegicus [5] it was 87%; in the assay filed under Rattus norvegicus [6], 90%.

Regarding `CCCCSCCCCCCCCCCCOc1ccc(C(=O)OC)cc1`, the Activity in the assay listed under Rattus norvegicus [1] was 96%; in the assay filed under Rattus norvegicus [2] it was 62%; in the assay filed under Rattus norvegicus [3], 87%; in the assay listed under Rattus norvegicus [4] it was 100%; in the assay listed under Rattus norvegicus [5], 69%; in the assay listed under Rattus norvegicus [6] it was 92%.

Take `COC(=O)c1ccc(OCCCCCCCCCCCSC#N)cc1`: the Activity in the assay filed under Rattus norvegicus [1] is reported as 160%; in the assay filed under Rattus norvegicus [2], 94%; in the assay filed under Rattus norvegicus [3], 80%; in the assay filed under Rattus norvegicus [4], 102%; in the assay filed under Rattus norvegicus [5], 145%; in the assay listed under Rattus norvegicus [6], 102%.

(Values after ChEMBL document CHEMBL3272177, “Hypolipidemic alkoxybenzoic acids” (1976).)
